# The list is not random: actives were taken first. Their share in the collection is about 3.5%.
# PGC1a acetyl inh: inhibitors of PGC1a acetylation signal, primary screen, cell-based, U2OS, AlphaScreen, inhibitor mode. actives 0.17% (n = 350,000). inhibition, % at 15.6 µM. AlphaScreen anti-acetyl-lysine; with virally co-expressed GCN5 acetyltransferase. AID 651687, 2012;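 active = every replicate shows inhibition of at least 40%; inconclusive = mean inhibition at least 40% but some replicate below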;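 also: 0% = neutral control wells and 100% = positive control wells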
# FGF22 binding: binders of human FGF22 protein, primary screen, FGF22 synaptogenesis inhibitor project, biophysical, thermal shift, single point. recombinant FGF22 thermal shift, SYPRO orange fluorescence; percent of sucrose octasulfate shift, DMSO zero. activity (Tm shift, normalised), % at 9.99 µM. actives 1.5% (n = 340,000). Fibroblast growth factor 22 (Homo sapiens), Q9HCT0;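 active = mean Tm shift, scaled 0 neutral to 100 positive control, at about 1.3% or above, every replicate too, limit read from the data; inconclusive = no clear call, values can overlap the other calls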
# rRNA inh HTS: reduced GFP signal of wild-type E. coli, primary screen, bacterial rRNA inhibitor project, GFP/RFP fluorescence, OD600, single point. E. coli WT GFP vs humanized-ribosome RFP mutants, 24 h; hits give low values; DMSO median 0, no signal -100. GFP signal change (wild-type ribosome), % (test concentration not listed). actives 1.6% (n = 350,000);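 active = significant combined selectivity score with lowered wild-type GFP, culture density cut under 30%, mutant RFP and density less affected; inactive = any of these conditions unmet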
# ERAP1 HTS inh: human ERAP1 aminopeptidase inhibitors, primary screen, biochemical, single point, plate reader; Endoplasmic reticulum aminopeptidase 1 (Homo sapiens), Q9NZ08; recombinant ERAP1, Leu-AMC fluorescence, 60 min; inhibition, % at 10.7 µM; actives 0.15% (n = 340,000);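 active = mean replicate inhibition of at least 30%, or all replicates individually reaching that 30% level; inactive = mean below 30% and not every replicate reaching it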;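 also: 0% = neutral control wells and 100% = L-leucinethiol positive control wells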
# Target sequence (Q9NZ08 whole entry, looked up): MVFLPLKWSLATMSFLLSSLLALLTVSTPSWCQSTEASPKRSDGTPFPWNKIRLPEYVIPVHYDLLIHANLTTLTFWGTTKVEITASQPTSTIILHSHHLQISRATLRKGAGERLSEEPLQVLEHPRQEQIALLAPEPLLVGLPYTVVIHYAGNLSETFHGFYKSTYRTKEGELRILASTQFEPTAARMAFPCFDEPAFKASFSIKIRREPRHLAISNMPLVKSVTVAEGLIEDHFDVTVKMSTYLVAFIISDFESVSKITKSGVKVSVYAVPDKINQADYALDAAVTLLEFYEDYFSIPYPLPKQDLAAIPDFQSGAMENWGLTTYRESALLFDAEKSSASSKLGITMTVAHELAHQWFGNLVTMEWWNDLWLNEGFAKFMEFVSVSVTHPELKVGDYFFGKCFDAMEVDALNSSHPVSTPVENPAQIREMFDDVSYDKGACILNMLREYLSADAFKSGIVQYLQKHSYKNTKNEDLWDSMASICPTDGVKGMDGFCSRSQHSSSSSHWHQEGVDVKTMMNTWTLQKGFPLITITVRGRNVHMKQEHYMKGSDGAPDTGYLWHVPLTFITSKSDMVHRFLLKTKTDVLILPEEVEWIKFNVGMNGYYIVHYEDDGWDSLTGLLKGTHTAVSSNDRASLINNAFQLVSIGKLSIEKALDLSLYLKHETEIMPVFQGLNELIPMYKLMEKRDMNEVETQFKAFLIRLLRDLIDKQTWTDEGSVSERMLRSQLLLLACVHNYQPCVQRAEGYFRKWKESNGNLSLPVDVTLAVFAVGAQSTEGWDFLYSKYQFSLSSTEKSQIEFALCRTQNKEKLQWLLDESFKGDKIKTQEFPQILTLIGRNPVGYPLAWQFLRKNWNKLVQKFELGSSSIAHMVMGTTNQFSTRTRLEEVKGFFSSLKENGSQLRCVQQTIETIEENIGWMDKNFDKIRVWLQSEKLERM
# Cneo AK release: Cryptococcus neoformans cell lysis inducers, primary screen, AK release luminescence, single concentration; C. neoformans lysis, adenylate kinase release luminescence, 4 h; normalised: neutral wells 0, clomiphene wells 100; lysis activity, % at 15 µM; actives 0.2% (n = 360,000);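 active = mean lysis activity across replicates of at least 80%, whatever share of replicates individually reach that level; inactive = mean lysis activity below 80%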
#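 Test system: log-phase Cryptococcus neoformans yeast cells. Input: 5 × 10^6 yeast cells/mL. Medium: fresh YPD growth medium. Doses: single dose. Incubation: static 4 h at 37 °C with compound, 1 h detection. Measured by: luminescent adenylate kinase detection reagent. Read-out: signal increase indicating cell lysis. Benchmarks: Clomiphene.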
# Env fusion inh: inhibitors of HIV-1 Env-driven cell-cell fusion, primary screen, HeLa-JRFL effector, CEM21 target cells, luciferase. inhibition, % at 12.3 µM. actives 1.1% (n = 360,000);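 active = mean replicate inhibition score of at least 50 and every replicate individually at or above 50; inconclusive = only one of the two criteria met; inactive = mean below 50 and not all replicates reaching 50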;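 also: 0% = plate neutral controls and 100% = maraviroc near 300 nM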
# An asterisk follows results filed as active; i = inactive; ? = inconclusive; . = no result shown; ! = repeats disagree; [ ] = remark or other dose.
SMILES,PGC1a acetyl inh,FGF22 binding,rRNA inh HTS,ERAP1 HTS inh,Cneo AK release,Env fusion inh
O=C(Cc1ccc(F)cc1)Nc1cccc(-c2ccc3nncn3n2)c1,6,44*,-3,-4,.,10
CC1=C(C(=O)Nc2ccc(C)cc2C)C(c2ccc(Cl)cc2)n2nc(C(=O)OC(C)C)nc2N1 (stereo unspecified),.,.,.,.,.,-7
Cc1sc(NC(=O)CS(=O)(=O)c2ccccc2)c(C(N)=O)c1C,10,8.3*,5,1,-1,-10
Nc1nc(SCc2ccc(Br)cc2)[nH]c(=O)c1-c1ccccc1,5,43*,-4,4,-3,-10
O=C(Nc1nnc(COc2ccccc2)s1)c1ccco1,-1,.,.,.,5,-97
C[C@H](CO)N1C[C@H](C)[C@H](CN(C)S(=O)(=O)c2ccc(Cl)cc2)Oc2ccc(NS(=O)(=O)c3ccccc3)cc2CC1=O,3,0,4,.,-2,55*[16.7 µM]
FC(F)(F)c1cnc(NNC(=S)Nc2ccc(Cl)cc2)c(Cl)c1,.,.,.,.,.,55*
COc1cc(/C=C2\SC(=O)N(c3cccc(Cl)c3)C2=O)cc([N+](=O)[O-])c1O,-4,0,-33*,-2,.,-12
COc1ccc(-c2ccc(SCC(=O)c3cccs3)nn2)cc1OC,-31,0,-34*,2,.,3
CC(C)NC(=O)Nc1ccc2c(c1)CC(=O)N([C@@H](C)CO)C[C@@H](C)[C@@H](CN(C)S(=O)(=O)c1ccc(F)cc1)O2,-3,0,-1,1,4,.
Cc1ccsc1/C=C1\CCC(C2CCCC2)C1=O (stereo unspecified),-3,0,-23*,2,.,-124
CC(=O)c1sc(NC(=O)CCNC(=O)c2ccco2)nc1-c1ccccc1,.,0,-15,-1,0,62*
COc1ccc(C(CCNCc2ccc(N(C)C)cc2)c2ccccc2)cc1 (stereo unspecified),.,0,-28,4,0,69*
C[C@]12CCC(=O)C=C1CC[C@@H]1[C@@H]2[C@@H](O)C[C@]2(C=O)[C@@H](C(=O)CO)CC[C@@H]12,7,0,.,-4,1,i
COc1ccc(C#Cc2ccc([C@@H]3[C@H](CO)N4C(=O)CN(C(=O)c5ccncc5)C[C@@H]34)cc2)cc1,5,.,3,2,.,.
Cc1noc(C)c1S(=O)(=O)N(C)C[C@@H]1Oc2ccc(NC(=O)Nc3ccc(C(F)(F)F)cc3)cc2CC(=O)N([C@H](C)CO)C[C@@H]1C,-3,0,3,.,47,60*[16.7 µM]
CC(C)(C)N1CC(C(=O)Nc2ccc(C(N)=O)cc2)CC1=O (stereo unspecified),2,44*,1,4,2,-19
COc1ccc2c3c(n(C)c2c1)[C@@H](CO)N(S(=O)(=O)c1ccc(C)cc1)CC31CCN(Cc2cccnc2)CC1,-5,0,-5,1,.,.
COc1ccc(CCNc2ccc(N3C(=O)CC(C)C3=O)cc2[N+](=O)[O-])cc1OC (stereo unspecified),-13,-1,-11,2,14,68*
COc1ccc(C(=O)COC(=O)COc2cccc3c2OC(C)(C)C3)c(OC)c1,0,0,1,2,0,-6
COc1ccccc1-c1ccc(SCc2cccc(F)c2)nn1,.,0,-30*,-3,.,8
c1cnc2ncc3sccc3c2c1,.,43*,6,-1,.,0
COc1ccc(NC(=O)N(C)C[C@@H]2Oc3ccc(NC(=O)CCN4CCOCC4)cc3CC(=O)N([C@H](C)CO)C[C@H]2C)cc1,3,0,5,0,-4,.
CCN1C(=O)CS/C1=C(\C#N)S(=O)(=O)c1ccccc1,10,.,.,.,1,.
O=C(COC(=O)c1ccc(Cl)c([N+](=O)[O-])c1)Nc1ccccc1OC(F)F,.,.,.,.,.,9
SMILES,PGC1a acetyl inh,FGF22 binding,rRNA inh HTS,ERAP1 HTS inh,Cneo AK release,Env fusion inh
Cc1coc2cc3oc(=O)c(Cc4ccccc4)c(C)c3cc12,.,0,-22*,0,.,7
CC(C)OC(=O)C1C(=O)CC(C)(O)C(C(=O)OC(C)C)C1c1cccc([N+](=O)[O-])c1 (stereo unspecified),.,0,13,3,.,14
COc1ccc(C2=Nn3c(nnc3-c3ccncc3)SC2)cc1,.,.,.,.,1,96*
O=C(OCC(=O)N1CCCc2ccccc21)c1c(F)cccc1F,-9,1,-8,1,-2,-9
COc1ccc(Cl)cc1/C=N/NC(=O)c1c(-c2ccccc2)noc1C,.,0,-17*,2,2,6
CC(C)(c1cc(Br)c(O)c(Br)c1)c1cc(Br)c(O)c(Br)c1,0,1.6*,-57,6,3,.
C[C@H](CO)N1C[C@H](C)[C@@H](CN(C)S(=O)(=O)c2ccc(F)cc2)Oc2cc(Br)ccc2S1(=O)=O,1,0,-25*!,0,0,44[16.7 µM]
CCc1cc2c(=O)[nH]c(Cc3ccccc3)nc2s1,-6,.,.,.,0,.
COc1ccccc1C(=O)NC(=S)N1CCCc2ccccc21,0,0,-6,-2,-1,.
COC(=O)[C@H](CC(C)C)N(Cc1ccccc1)S(=O)(=O)N(Cc1ccccc1)[C@@H](CC(C)C)C(=O)OC,.,0,6,.,4,11
O=c1[nH]c2c(cnn2-c2ccc(Cl)cc2)c(=O)n1-c1cccc(Cl)c1,.,-1,-35*,6,.,62*
C[C@@H]1CN([C@@H](C)CO)S(=O)(=O)c2ccc(-c3ccc(F)cc3)cc2O[C@@H]1CN(C)C(=O)C1CCCCC1,0,0,-4,0,2,16[16.7 µM]
CCCn1cc(CN2CCC(n3nccc3NC(=O)c3ccc4c(c3)OCO4)CC2)c(C)n1,16,0,3,3,3,-21
Cc1c(NC(=O)C2CCCN2S(=O)(=O)c2cccc3nsnc23)cccc1C(=O)O (stereo unspecified),1,0,2,0,4,12
O=C(COc1ccc(F)cc1)c1c(O)cc(O)cc1O,-2,1,3,-2,-1,-12
CCNC(=O)C[C@@H]1CC[C@H]2[C@@H](COC[C@@H](O)CN2S(=O)(=O)c2ccccc2F)O1,6,-1,3,11,95*,.
C/C(=N\NC1=N[C@H]2CS(=O)(=O)C[C@H]2S1)c1ccccc1,17,0,17,0,-1,-2
Cc1[nH]c2ccccc2c1/C=N\NC(=O)c1ccccc1Cl,-5,43*,-3,2,0,70*
Cc1cccnc1NS(=O)(=O)c1ccccc1,9,44*,5,1,0,.

# Source: PubChem (Broad Institute)
